Screening results (PubChem)
TRPC4 agonist – activators of mouse TRPC4 channel; Q9QUQ5; 310,000 tested, 0.49% active; AID 2237; B-score at 10 µM; HEK293 TRPC4beta/mu-opioid, Fluo4 calcium fluorescence; stronger effect = higher value;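 active means B-score above 5 SD of library B-scores, and initial fluorescence ratio not above library mean plus 5 SD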;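 further: positive B-score marks a calcium rise read as TRPC4 activation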
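System: HEK293 cells stably co-expressing mouse TRPC4beta and mu-opioid receptor; Schedule: Fluo4 dye loading 45 min at room temperature, 110 s recording; Detection: Fluo4 fluorescence, kinetic; Evaluation: B-scored integrated calcium fluorescence ratio; Controls: buffer (low) and maximal DAMGO (high).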
CR mimetic SO – yeast age-related superoxide inhibition as caloric restriction mimetic; S. cerevisiae aged cells, superoxide DHE fluorescence; stronger effect = lower value; AID 2690; 330,000 tested, 0.18% active; superoxide response (% of plate mean), % at 10 µM;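 active means superoxide response under a set limit, about three screen SD below normal, cut at about 65% in these data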;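 further: yeast aged for seven days with compound at 30 °C before DHE staining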
TRPC4 potent – TRPC4 (mouse) allosteric potentiation | 310,000 tested, 0.42% active | HEK293 TRPC4beta/mu-opioid, DAMGO EC20, Fluo-4 Ca2+ flux; stronger effect = higher value | B-score at 10 µM;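 active means B-score of calcium response area above 5 SD of library B-scores, with initial fluorescence ratio within 5 SD of library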
TRPC6 activator – activates the mouse TRPC6 cation channel; Q61143; HEK293-TRPC6 membrane potential dye fluorescence; stronger effect = higher value; B-score at 10 µM; 310,000 tested, 0.13% active; AID 2550;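 active means B-score of the integrated fluorescence ratio above library mean plus 3 SD, and starting fluorescence ratio within library mean plus 5 SD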;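 further: higher score means more depolarization so channel activation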
Target sequence (Q61143 whole entry, looked up): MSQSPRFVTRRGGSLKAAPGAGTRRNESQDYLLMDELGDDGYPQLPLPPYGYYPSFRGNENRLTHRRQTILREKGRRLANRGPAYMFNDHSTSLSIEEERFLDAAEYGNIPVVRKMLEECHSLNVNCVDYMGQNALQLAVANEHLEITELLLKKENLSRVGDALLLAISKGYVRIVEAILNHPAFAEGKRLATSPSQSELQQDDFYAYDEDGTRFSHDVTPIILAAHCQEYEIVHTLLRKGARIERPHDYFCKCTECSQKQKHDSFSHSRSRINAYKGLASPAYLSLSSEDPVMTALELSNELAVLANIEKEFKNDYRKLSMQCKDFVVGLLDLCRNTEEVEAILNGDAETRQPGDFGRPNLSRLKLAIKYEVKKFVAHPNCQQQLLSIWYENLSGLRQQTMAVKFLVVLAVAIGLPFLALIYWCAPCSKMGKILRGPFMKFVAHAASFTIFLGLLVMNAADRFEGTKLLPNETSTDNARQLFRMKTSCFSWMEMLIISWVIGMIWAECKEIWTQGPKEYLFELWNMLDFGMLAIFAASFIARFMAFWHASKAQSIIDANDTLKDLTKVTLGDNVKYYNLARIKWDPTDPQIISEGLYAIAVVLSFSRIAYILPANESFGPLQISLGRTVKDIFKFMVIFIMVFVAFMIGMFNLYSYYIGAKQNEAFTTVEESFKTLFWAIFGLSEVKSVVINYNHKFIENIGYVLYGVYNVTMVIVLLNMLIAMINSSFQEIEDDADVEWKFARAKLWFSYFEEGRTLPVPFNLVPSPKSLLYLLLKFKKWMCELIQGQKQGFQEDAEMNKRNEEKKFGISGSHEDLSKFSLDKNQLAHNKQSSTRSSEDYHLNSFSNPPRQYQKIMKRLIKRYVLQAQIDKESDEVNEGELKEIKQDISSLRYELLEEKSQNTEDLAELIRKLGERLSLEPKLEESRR
TRPC6 inh – inhibitors of mouse TRPC6 channel | Q61143 | HEK293-TRPC6, membrane potential dye, ACh-evoked depolarization; stronger effect = lower value | B-score at 10 µM | 310,000 tested, 1.1% active | AID 2553;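 active means B-score under library mean minus 3 SD, initial fluorescence not abnormally high, positive integrated signal ratio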;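 further: B-score derived from integrated fluorescence ratio over the kinetic read; more negative B-score means stronger inhibition of depolarization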
TRPC4 block – TRPC4 (mouse) channel inhibition. AID 2247. HEK293 TRPC4beta/mu-opioid, DAMGO-evoked Fluo4 calcium flux; stronger effect = lower value. 300,000 tested, 0.39% active. B-score at 10 µM;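 active means B-score over 3 SD under the library average, no early fluorescence shift, positive overall ratio signal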
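Assay system: HEK293 cells with stable TRPC4beta plus mu-opioid receptor expression. Dosing: single dose. Measured by: Fluo4 Ca2+ flux fluorescence. Also added: DAMGO in two steps, submaximal then maximal. Read-out: B score from integrated Fluo4 fluorescence ratio.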
TRPC4 sel inh 2 – mouse TRPC4 off-target activity of TRPC6 inhibitors, second screen | shares compounds with TRPC6 inh | HEK293 TRPC4/MOR, membrane potential dye fluorescence; channel activated by saturating DAMGO dose | inhibition, % at 10 µM | 920 tested, 42% active | AID 2776;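 active means compounds whose fluorescence signal differed from control wells by over 3 SD, either direction, in both duplicate plates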
TRPC4 spec – tests whether TRPC6 inhibitors also affect mouse TRPC4; activity change, negative = inhibition, % at 10 µM; HEK293 TRPC4/mu-opioid, membrane potential fluorescence; shares compounds with TRPC6 inh; AID 2777; 920 tested, 61% active;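 active means rise or fall in signal beyond 3 SD of buffer-only wells in both replicate plates, either sign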;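 further: integrated kinetic ratio of fluorescence range over baseline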
HEK293 MPD ctr 2-1 – parental HEK293 nonspecific activity of TRPC6 inhibitors, second screen; shares compounds with TRPC6 inh; parental HEK293 membrane potential dye fluorescence; maximal acetylcholine challenge after compound addition; signal change vs control, % at 10 µM; 920 tested, 31% active;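 active means membrane potential signal moving either way by over 3 SD of the maximum-effect control, in both duplicate plates, meaning non-specific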
HEK293 MPD ctr-1 – counter-screen for TRPC6 inhibitors: effect in parental HEK293 cells; shares compounds with TRPC6 inh; parental HEK293 membrane potential dye fluorescence; membrane potential signal change, % at 10 µM; 920 tested, 60% active; AID 2780;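 active means membrane potential signal shifting up or down by more than 3 SD of buffer-only wells, on both duplicate plates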
HEK293 MPD ctr-2 – checks TRPC6 modulator effects in parental HEK293 cells. shares compounds with TRPC6 inh. membrane potential dye fluorescence. membrane potential signal change, % at 10 µM. 2,400 tested, 51% active. AID 488924;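 active means membrane potential signal moves up or down beyond 5 SD from buffer-only wells, on both duplicate plates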
HEK293 MPD ctr 2-2 – second counter-screen for TRPC6 modulators: effect in parental HEK293 cells; shares compounds with TRPC6 inh; membrane potential dye fluorescence; after compound, maximal acetylcholine stimulation; inhibition, % at 10 µM; 2,400 tested, 14% active; AID 488926;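 active means membrane potential signal drops by more than 5 SD from the mean control signal, in both duplicate plates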
TRPC4/MOR mod – selectivity of TRPC6 modulators against mouse TRPC4; shares compounds with TRPC6 inh; HEK293 TRPC4/mu-opioid, membrane potential fluorescence; percent change from control (negative = decrease, positive = increase), % at 10 µM; 2,400 tested, 69% active; AID 488927;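 active means membrane potential signal moved up or down beyond 5 SD of buffer control wells, in both duplicate plates, actives on both sides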
TRPC4 ctr inh 2 – second check of whether TRPC6 modulators also affect mouse TRPC4. shares compounds with TRPC6 inh. HEK293 TRPC4/mu-opioid, membrane potential dye fluorescence; stimulated with maximal-effect DAMGO. inhibition, % at 10 µM. 2,400 tested, 55% active. AID 488928;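 active means drop in membrane potential signal beyond 5 SD of the control wells in both duplicate plates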;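 further: TRPC4 counter screen for TRPC6 hits run under conditions tuned for TRPC6 not TRPC4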
TRPC6 inh conf – mouse TRPC6 inhibitor confirmation | shares compounds with TRPC6 inh | HEK293-TRPC6, membrane potential dye, ACh-evoked depolarization | inhibition, % at 10 µM | 3,300 tested, 43% active;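 active means fluorescence ratio falls more than 5 SD below the full-stimulation control mean, in both duplicate runs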;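 further: integrated fluorescence ratio of peak minus minimum over baseline after agonist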
TRPC6 act confirm – confirmation of mouse TRPC6 activators. 2,800 tested, 11% active. HEK293-TRPC6 membrane potential dye fluorescence, FDSS. shares compounds with TRPC6 inh. activation, % at 10 µM;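 active means ratio signal rise beyond 5 SD above unstimulated control wells' mean, seen in both duplicate runs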
Each line names hits and unclear results; the compound was inactive in the other large screens (follow-up assays come after a bar, where shown). The list is not random: actives were taken first. Their share in the collection is about 2.3%.

Cc1[nH]c2c(Cl)cccc2c(=O)c1CN1CCCCCC1	TRPC6 inh -5.9 | HEK293 MPD ctr-2 -73% | HEK293 MPD ctr 2-2 inactive | TRPC4/MOR mod -18% | TRPC4 ctr inh 2 inactive | TRPC6 inh conf inactive | TRPC6 act confirm inactive
COC(=O)c1ccc(COC(=O)CNC(=O)c2cccs2)cc1	TRPC6 inh -6.2 | HEK293 MPD ctr-2 inactive | HEK293 MPD ctr 2-2 inactive | TRPC4/MOR mod -8.0% | TRPC4 ctr inh 2 inactive | TRPC6 inh conf inactive | TRPC6 act confirm inactive
O=C(c1cccc(Cl)c1)N1CCN(Cc2ccc3c(c2)OCO3)CC1	none
CSc1nnc(C)c(=O)n1COC(=O)COc1ccc(F)cc1	none
COCCn1c(=N)c(C(=O)NCc2ccco2)cc2c(=O)n3cc(C)ccc3nc21	TRPC6 inh -8.2 (no result: TRPC4 block) | HEK293 MPD ctr-2 422% | HEK293 MPD ctr 2-2 120% | TRPC4/MOR mod -74% | TRPC4 ctr inh 2 40% | TRPC6 inh conf 50% | TRPC6 act confirm inactive
COc1ccc(C)cc1Nc1n[n+](-c2ccccc2)c(-c2ccc(N(C)C)cc2)s1	none
CCCNC(=S)NC1CCCC1	none
O=C1CC(c2ccccc2)CC(O)=C1C=NCCN1CCNCC1 (stereo not given)	none
C[C@@H](C(=O)NC1CCCC1)N1C(=O)N2CCc3c([nH]c4ccccc34)[C@@]2(C)C1=O	none
Cc1ccc(Cn2c(=N)c(C(=O)NCc3ccco3)cc3c(=O)n4ccccc4nc32)cc1	TRPC4 agonist 48, TRPC6 inh -5 | HEK293 MPD ctr-2 inactive | HEK293 MPD ctr 2-2 inactive | TRPC4/MOR mod -32% | TRPC4 ctr inh 2 38% | TRPC6 inh conf 36% | TRPC6 act confirm inactive
CC1CCC(CN2CCN=C2Nc2ccccc2)CC1 (stereo not given)	none
Cc1c(NC(=O)C2(c3ccc(Cl)cc3)CCCC2)c(=O)n(-c2ccccc2)n1C	TRPC6 inh -6.61 | TRPC4 sel inh 2 inactive | TRPC4 spec inactive | HEK293 MPD ctr 2-1 inactive | HEK293 MPD ctr-1 inactive | TRPC6 inh conf inactive | TRPC6 act confirm inactive
NCCNc1ccc(C(=O)N2c3ccccc3Sc3ccccc32)cc1[N+](=O)[O-]	TRPC6 inh -6.2 | HEK293 MPD ctr-2 inactive | HEK293 MPD ctr 2-2 inactive | TRPC4/MOR mod -10% | TRPC4 ctr inh 2 60% | TRPC6 inh conf 54% | TRPC6 act confirm inactive
CC1CCCC(NC(=O)Cn2cc([N+](=O)[O-])ccc2=O)C1C (stereo not given)	none (no result: TRPC4 agonist, TRPC4 potent, TRPC6 activator, TRPC6 inh, TRPC4 block)
Nc1nc2ccccc2n1CCOc1ccc(Br)cc1	none
Cn1c(=O)c(C#N)c(-c2ccc(F)cc2)c2cc(C(=O)c3cc(Cl)cc(Cl)c3O)cnc21	TRPC6 inh -9.4 | TRPC4 sel inh 2 44% | TRPC4 spec -13% | HEK293 MPD ctr 2-1 inactive | HEK293 MPD ctr-1 -158% | TRPC6 inh conf 76% | TRPC6 act confirm inactive
CCOC(=O)c1cnc2ccccc2c1NCCO	TRPC6 inh -5.6 | HEK293 MPD ctr-2 -108% | HEK293 MPD ctr 2-2 inactive | TRPC4/MOR mod -14% | TRPC4 ctr inh 2 40% | TRPC6 inh conf 49% | TRPC6 act confirm inactive
O=C(CCNS(=O)(=O)c1ccccc1)NNC(=O)c1csc(N2CCOCC2)n1	none
COc1ccc(NC(=O)OCC(C)C)cc1OC	none
CCN(CC)CCC#CC(O)(c1ccccc1)C1CCCCC1 (stereo not given)	TRPC6 inh -7.6 | TRPC4 sel inh 2 62% | TRPC4 spec 49% | HEK293 MPD ctr 2-1 inactive | HEK293 MPD ctr-1 17% | TRPC6 inh conf 64%
NC(=NCCc1c[nH]c2ccccc12)NS(=O)(=O)c1ccc(F)cc1	none
COc1ccc(Nc2c3c(nc4ccccc24)CCCC3)cc1OC	TRPC6 inh -6.05 | HEK293 MPD ctr-2 inactive | HEK293 MPD ctr 2-2 inactive | TRPC4/MOR mod inactive | TRPC4 ctr inh 2 43.5% | TRPC6 inh conf inactive | TRPC6 act confirm inactive
Cc1nc2c(o1)CCc1ccccc1C2N1CCN(C)CC1 (stereo not given)	TRPC6 inh -9.39 | TRPC4 sel inh 2 inactive | TRPC4 spec 8.0% | HEK293 MPD ctr 2-1 -14.0% | HEK293 MPD ctr-1 10.6% | TRPC6 inh conf 73.7%
COc1ccc(Nc2nc(C)cc(=O)[nH]2)cc1	none
COC(CNC(=O)c1ccc2c(c1)ncn2-c1ccc(F)cc1F)OC	TRPC6 inh -5.01 | HEK293 MPD ctr-2 inactive | HEK293 MPD ctr 2-2 inactive | TRPC4/MOR mod 40.0% | TRPC4 ctr inh 2 72.0% | TRPC6 inh conf inactive
CCN(CC)CCN(C(=O)c1ccc2c(c1)CCCC2)c1nc2ccc(F)cc2s1	none
COc1ccc(NC(=O)Nc2c(C)n(C)n(-c3ccccc3)c2=O)c(OC)c1	TRPC6 inh -5.02 | HEK293 MPD ctr-2 inactive | HEK293 MPD ctr 2-2 inactive | TRPC4/MOR mod inactive | TRPC4 ctr inh 2 inactive | TRPC6 inh conf inactive | TRPC6 act confirm inactive
COc1ccc(OC)c(CN2CCC(CNC(=O)Nc3cccc(Cl)c3)CC2)c1	none
Fc1ccc(NC(=S)Nc2ccccc2OC(F)F)cc1Cl	TRPC6 inh -6.5 | HEK293 MPD ctr-2 inactive | HEK293 MPD ctr 2-2 inactive | TRPC4/MOR mod inactive | TRPC4 ctr inh 2 35% | TRPC6 inh conf inactive | TRPC6 act confirm inactive
